According to the RNAGym collection of RNA variant scans (doi:10.1002/anie.201605470):

B1: Osa-1-4 twister ribozyme (parent)
chain: CCGCCUAACACUGCCAAUGCCGGUCCCAAGCCCGGAUAAAAGUGGAGGGGGCGG

Variants of: B1
Assay: self-cleavage, relative activity (ratio to wild type); higher = more cleavage; co-transcriptional
Summary of the method: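 For each read, cleavage status was taken from whether upstream sequence was present. The reads came from an Oryza sativa twister ribozyme of 54 nucleotides, whose DNA template was synthesised with 97 % wild-type base and 1 % of each other base at the 48 positions downstream of the cleavage site. The template was transcribed in vitro at 37 °C for 2 h with co-transcriptional self-cleavage, and the RNA was reverse-transcribed using a template-switching oligonucleotide, PCR-amplified and deep-sequenced. Relative activity is the fraction cleaved normalised to wild type.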

Variant | self-cleavage
CCGCCUAACACUGCCAAUCCCGGUCCCAAGCCCGGAUAAAAGUGGUGGGGGCGG [A46U G19C] | 0.03
CCGCCUAACACUGCCAAUUCCGGUCCCAAGCCCGGAUAAAAGUGGUGGGGGCGG [A46U G19U] | 0.04
CCGCCUAACACUGCCAAUGCCAGUCCCAAGCCCGGAUAAAAGUGGUGGGGGCGG [A46U G22A] | 0.09
CCGCCUAACACUGCCAAUGCCCGUCCCAAGCCCGGAUAAAAGUGGUGGGGGCGG [A46U G22C] | 0.03
CCGCCUAACACUGCCAAUGCCUGUCCCAAGCCCGGAUAAAAGUGGUGGGGGCGG [A46U G22U] | 0.06
CCGCCUAACACUGCCAAUGCCGAUCCCAAGCCCGGAUAAAAGUGGUGGGGGCGG [A46U G23A] | 0.06
CCGCCUAACACUGCCAAUGCCGCUCCCAAGCCCGGAUAAAAGUGGUGGGGGCGG [A46U G23C] | 0.02
CCGCCUAACACUGCCAAUGCCGUUCCCAAGCCCGGAUAAAAGUGGUGGGGGCGG [A46U G23U] | 0.03
CCGCCUAACACUGCCAAUGCCGGUCCCAAACCCGGAUAAAAGUGGUGGGGGCGG [A46U G30A] | 0.02
CCGCCUAACACUGCCAAUGCCGGUCCCAACCCCGGAUAAAAGUGGUGGGGGCGG [A46U G30C] | 0.01
CCGCCUAACACUGCCAAUGCCGGUCCCAAUCCCGGAUAAAAGUGGUGGGGGCGG [A46U G30U] | 0.02
CCGCCUAACACUGCCAAUGCCGGUCCCAAGCCCAGAUAAAAGUGGUGGGGGCGG [A46U G34A] | 0.06
CCGCCUAACACUGCCAAUGCCGGUCCCAAGCCCCGAUAAAAGUGGUGGGGGCGG [A46U G34C] | 0.07
CCGCCUAACACUGCCAAUGCCGGUCCCAAGCCCUGAUAAAAGUGGUGGGGGCGG [A46U G34U] | 0.06
CCGCCUAACACUGCCAAUGCCGGUCCCAAGCCCGAAUAAAAGUGGUGGGGGCGG [A46U G35A] | 0.07
CCGCCUAACACUGCCAAUGCCGGUCCCAAGCCCGCAUAAAAGUGGUGGGGGCGG [A46U G35C] | 0.05
CCGCCUAACACUGCCAAUGCCGGUCCCAAGCCCGUAUAAAAGUGGUGGGGGCGG [A46U G35U] | 0.09
CCGCCUAACACUGCCAAUGCCGGUCCCAAGCCCGGAUAAAAAUGGUGGGGGCGG [A46U G42A] | 0.08
CCGCCUAACACUGCCAAUGCCGGUCCCAAGCCCGGAUAAAACUGGUGGGGGCGG [A46U G42C] | 0.06
CCGCCUAACACUGCCAAUGCCGGUCCCAAGCCCGGAUAAAAUUGGUGGGGGCGG [A46U G42U] | 0.03
CCGCCUAACACUGCCAAUGCCGGUCCCAAGCCCGGAUAAAAGUAGUGGGGGCGG [A46U G44A] | 0.07
CCGCCUAACACUGCCAAUGCCGGUCCCAAGCCCGGAUAAAAGUCGUGGGGGCGG [A46U G44C] | 0.06
CCGCCUAACACUGCCAAUGCCGGUCCCAAGCCCGGAUAAAAGUUGUGGGGGCGG [A46U G44U] | 0.07
CCGCCUAACACUGCCAAUGCCGGUCCCAAGCCCGGAUAAAAGUGAUGGGGGCGG [A46U G45A] | 0.08
CCGCCUAACACUGCCAAUGCCGGUCCCAAGCCCGGAUAAAAGUGCUGGGGGCGG [A46U G45C] | 0.04

Variant | self-cleavage
CCGCCUAACACUGCCAAUGCCGGUCCCAAGCCCGGAUAAAAGUGUUGGGGGCGG [A46U G45U] | 0.03
CCGCCUAACACUGCCAAUGCCGGUCCCAAGCCCGGAUAAAAGUGGUAGGGGCGG [A46U G47A] | 0.06
CCGCCUAACACUGCCAAUGCCGGUCCCAAGCCCGGAUAAAAGUGGUCGGGGCGG [A46U G47C] | 0.04
CCGCCUAACACUGCCAAUGCCGGUCCCAAGCCCGGAUAAAAGUGGUUGGGGCGG [A46U G47U] | 0.05
CCGCCUAACACUGCCAAUGCCGGUCCCAAGCCCGGAUAAAAGUGGUGAGGGCGG [A46U G48A] | 0.03
CCGCCUAACACUGCCAAUGCCGGUCCCAAGCCCGGAUAAAAGUGGUGCGGGCGG [A46U G48C] | 0.04
CCGCCUAACACUGCCAAUGCCGGUCCCAAGCCCGGAUAAAAGUGGUGUGGGCGG [A46U G48U] | 0.03
CCGCCUAACACUGCCAAUGCCGGUCCCAAGCCCGGAUAAAAGUGGUGGAGGCGG [A46U G49A] | 0.04
CCGCCUAACACUGCCAAUGCCGGUCCCAAGCCCGGAUAAAAGUGGUGGCGGCGG [A46U G49C] | 0.04
CCGCCUAACACUGCCAAUGCCGGUCCCAAGCCCGGAUAAAAGUGGUGGUGGCGG [A46U G49U] | 0.05
CCGCCUAACACUGCCAAUGCCGGUCCCAAGCCCGGAUAAAAGUGGUGGGAGCGG [A46U G50A] | 0.08
CCGCCUAACACUGCCAAUGCCGGUCCCAAGCCCGGAUAAAAGUGGUGGGCGCGG [A46U G50C] | 0.07
CCGCCUAACACUGCCAAUGCCGGUCCCAAGCCCGGAUAAAAGUGGUGGGUGCGG [A46U G50U] | 0.09
CCGCCUAACACUGCCAAUGCCGGUCCCAAGCCCGGAUAAAAGUGGUGGGGACGG [A46U G51A] | 0.09
CCGCCUAACACUGCCAAUGCCGGUCCCAAGCCCGGAUAAAAGUGGUGGGGCCGG [A46U G51C] | 0.05
CCGCCUAACACUGCCAAUGCCGGUCCCAAGCCCGGAUAAAAGUGGUGGGGUCGG [A46U G51U] | 0.06
CCGCCUAACACUGCCAAUGCCGGUCCCAAGCCCGGAUAAAAGUGGUGGGGGCAG [A46U G53A] | 0.1
CCGCCUAACACUGCCAAUGCCGGUCCCAAGCCCGGAUAAAAGUGGUGGGGGCCG [A46U G53C] | 0.05
CCGCCUAACACUGCCAAUGCCGGUCCCAAGCCCGGAUAAAAGUGGUGGGGGCUG [A46U G53U] | 0.09
CCGCCUAACACUGCCAAUGCCGGUCCCAAGCCCGGAUAAAAGUGGUGGGGGCGA [A46U G54A] | 0.08
CCGCCUAACACUGCCAAUGCCGGUCCCAAGCCCGGAUAAAAGUGGUGGGGGCGC [A46U G54C] | 0.08
CCGCCUAACACUGCCAAUGCCGGUCCCAAGCCCGGAUAAAAGUGGUGGGGGCGU [A46U G54U] | 0.17
CCGCCUAACACAGCCAAUGCCGGUCCCAAGCCCGGAUAAAAGUGGUGGGGGCGG [A46U U12A] | 0.07
CCGCCUAACACCGCCAAUGCCGGUCCCAAGCCCGGAUAAAAGUGGUGGGGGCGG [A46U U12C] | 0.06
